How the values were obtained:
[1] = system: HT-29; test: Cytotoxic activity against human HT-29 cells assessed as cell growth inhibition after 48 hrs by MTT assay; assay type: functional, cell-based; conditions: HT-29, 48 h
In short: (§1)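 Log-phase cells (1.25-2.5×10^4/100 µl; RPMI 1640, HepG2 in high-glucose DMEM, 10% FBS) given compound in DMSO (final <0.1%), 0-50 µM, 48 h, 37 °C, 5% CO2. MTT 4 h, DMSO solubilization, OD 540 nm minus background; viability relative to untreated; IC50 by graphical extrapolation, ≥3 experiments in duplicate.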

[2] = system: HepG2; test: Cytotoxic activity against human HepG2 cells assessed as cell growth inhibition after 48 hrs by MTT assay; assay type: functional, cell-based; conditions: HepG2, 48 h; in short: as §1
[3] = system: MCF7; test: Cytotoxic activity against human MCF7 cells assessed as cell growth inhibition after 48 hrs by MTT assay; assay type: functional, cell-based; conditions: MCF7, 48 h; in short: as §1
[4] = system: Jurkat; test: Cytotoxic activity against human Jurkat cells assessed as cell growth inhibition after 48 hrs by MTT assay; assay type: functional, cell-based; in short: as §1
[5] = system: U-937; test: Cytotoxic activity against human U937 cells assessed as cell growth inhibition after 48 hrs by MTT assay; assay type: functional, cell-based; conditions: U-937, 48 h; in short: as §1
[6] = system: PBMC; test: Cytotoxic activity against human PBMC cells assessed as cell growth inhibition after 48 hrs by MTT assay; assay type: cell-based; in short: as §1

| SMILES | IC50 [1] | IC50 [2] | IC50 [3] | IC50 [4] | IC50 [5] | IC50 [6] |
| --- | --- | --- | --- | --- | --- | --- |
| C=C(C)[C@@H]1CC[C@]2(C(=O)O)CC[C@]3(C)[C@H](CC[C@@H]4[C@@]5(C)CC[C@H](OC(=O)Cn6cc(CO[C@@H]7[C@H]8OC(C)(C)O[C@H]8O[C@@H]7[C@H](O)CO)nn6)C(C)(C)[C@@H]5CC[C@]43C)[C@@H]12 | > 50 µM | > 50 µM | > 50 µM | > 50 µM | > 50 µM |  |
| C=C(C)[C@@H]1CC[C@]2(C(=O)O)CC[C@]3(C)[C@H](CC[C@@H]4[C@@]5(C)CC[C@H](OC(=O)Cn6cc(-c7ccc([N+](=O)[O-])cc7)nn6)C(C)(C)[C@@H]5CC[C@]43C)[C@@H]12 | > 50 µM | 42.7 µM | 45.7 µM | 44.8 µM | > 50 µM | > 50 µM |
| C=C(C)[C@@H]1CC[C@]2(C(=O)O)CC[C@]3(C)[C@H](CC[C@@H]4[C@@]5(C)CC[C@H](OC(=O)Cn6ccnn6)C(C)(C)[C@@H]5CC[C@]43C)[C@@H]12 | > 50 µM | > 50 µM | > 50 µM | > 50 µM | > 50 µM | > 50 µM |
| C=C(C)[C@@H]1CC[C@]2(C(=O)O)CC[C@]3(C)[C@H](CC[C@@H]4[C@@]5(C)CC[C@H](OC(=O)Cn6cc(CCCC)nn6)C(C)(C)[C@@H]5CC[C@]43C)[C@@H]12 | > 50 µM | 49.8 µM | > 50 µM | > 50 µM | > 50 µM |  |
| C=C(C)[C@@H]1CC[C@]2(C(=O)O)CC[C@]3(C)[C@H](CC[C@@H]4[C@@]5(C)CC[C@H](OC(=O)Cn6cc(-c7cnc(OC)nc7OC)nn6)C(C)(C)[C@@H]5CC[C@]43C)[C@@H]12 | 39.8 µM | > 50 µM | 44.7 µM | > 50 µM | 41.9 µM | > 50 µM |
| C=C(C)[C@@H]1CC[C@]2(C(=O)O)CC[C@]3(C)[C@H](CC[C@@H]4[C@@]5(C)CC[C@H](OC(=O)Cn6cc(CO[C@@H]7[C@H]8OC(C)(C)O[C@H]8O[C@@H]7[C@H]7COC(C)(C)O7)nn6)C(C)(C)[C@@H]5CC[C@]43C)[C@@H]12 | > 50 µM | > 50 µM | > 50 µM | > 50 µM | > 50 µM |  |
